{"source": "paper PMC2865030", "about": "(Biochemical Journal, 2008)", "key": {"Tah1 [1]": {"target": "T1, Tah1 (Saccharomyces cerevisiae, UniProt P25638)", "T1 sequence (P25638 1-111)": "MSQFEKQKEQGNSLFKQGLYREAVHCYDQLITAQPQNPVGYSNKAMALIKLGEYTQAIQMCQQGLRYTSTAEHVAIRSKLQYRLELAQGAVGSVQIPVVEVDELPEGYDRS", "test": "ITC of peptides injected into Tah1", "format": "binding, S. cerevisiae"}, "Tah1 [2]": {"target": "T1, Tah1", "test": "Sedimentation equilibrium analytical ultracentrifugation of Tah1", "format": "physicochemical, S. cerevisiae", "settings": "for Kd: 20 °C, pH 7.5", "outline": "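Tag-cleaved Tah1 was dialysed into 20 mM Tris/HCl pH 7.5, 1 mM EDTA, 5 mM NaCl. Sedimentation equilibrium was run at 20 °C, loading 7.0 and 0.5 mg·ml−1 (547 and 39 µM), with a 12 mm path. Initial scans at 726 g checked for aggregates, followed by 39030 g, scanning hourly until unchanged (24 h). Data were fitted by INVEQ, Mfit and NONLIN, and Ka was reciprocated to Kd. Reversible versus irreversible dimer was judged by comparing the two loadings.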"}, "yeast Hsp90 M705V": {"target": "yeast Hsp90 M705V", "test": "ITC of TPR-domain proteins with yeast Hsp90 M705V", "format": "binding", "settings": "300 μM Tah1 injected into 30 μM yeast Hsp90 M705V, 4 °C, pH 8.0", "outline": "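ITC: mouse CHIP or yeast Tah1 (His tags cleaved) at 300 µM was titrated as 9–11 injections of 27 µl into 30 µM yeast Hsp90 M705V. Runs were at 30 °C for CHIP and 4 °C for Tah1, in 20 mM Tris/HCl pH 8.0, 1 mM EDTA, 5 mM NaCl. Data were corrected for separately measured heat of dilution and fitted by nonlinear least squares for stoichiometry, binding constant and enthalpy.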"}}, "note": "Ends that are not written are not given here."}
{"substance": "PADTEVEEVD", "values": [{"measurement": "Kd", "setting": "Tah1 [1]", "value": "9.8 ± 0.7", "unit": "µM"}]}
{"substance": "PADAAMEEVD", "values": [{"measurement": "Kd", "setting": "Tah1 [1]", "value": "0.75 ± 0.04", "unit": "µM"}]}
{"substance": "Tah1: TPR-containing protein associated with Hsp90, S. cerevisiae, 111 amino acid residues, Hsp90-interacting co-chaperone", "values": [{"measurement": "dimeric species present", "setting": "Tah1 [2]; estimated from INVEQ fit, sedimentation equilibrium", "value": "approx. 19%"}, {"measurement": "Kd", "setting": "Tah1 [2]; read-out: Kd by INVEQ, Tah1 0.5 mg·ml−1 (39 μM), monomer-dimer", "value": 510, "unit": "µM"}, {"measurement": "Kd", "setting": "Tah1 [2]; read-out: Kd′ by NONLIN′, Tah1 0.5 mg·ml−1 (39 μM)", "value": 150, "unit": "µM"}, {"measurement": "Kd", "setting": "Tah1 [2]; read-out: Kd′ by NONLIN′, Tah1 7.0 mg·ml−1 (547 μM)", "value": 1800, "unit": "µM"}, {"measurement": "Kd", "setting": "yeast Hsp90 M705V", "value": "13 ± 1.7", "unit": "µM"}]}
{"substance": "AEGPTMEEVD", "values": [{"measurement": "Kd", "setting": "Tah1 [1]", "value": "4.2 ± 0.5", "unit": "µM"}]}
{"substance": "PADTEAEEVD", "values": [{"measurement": "Kd", "setting": "Tah1 [1]", "value": "3.3 ± 0.2", "unit": "µM"}]}
{"substance": "AEGPTAEEVD", "values": [{"measurement": "Kd", "setting": "Tah1 [1]", "value": "14.8 ± 0.7", "unit": "µM"}]}
